Assay results of several laboratories.
CDK2: Cyclin-dependent kinase 2 (CDK2, Homo sapiens, UniProt P24941)
CDK2 with cyclin A2: Cyclin-dependent kinase 2, with cyclin A2 (CDK2, Homo sapiens, UniProt P24941)
CTSB: Cathepsin B (CTSB, Homo sapiens, UniProt P07858)
PIM1: Serine/threonine-protein kinase pim-1 (PIM1, Homo sapiens, UniProt P11309)
LGALS4 C-terminal domain: Galectin-4, C-terminal domain (LGALS4, Homo sapiens, UniProt P56470)

SMILES | target | test | endpoint | value
COc1ccc2[nH]c(C(=O)Nc3nc(CC(=O)O)cs3)cc2c1 | CDK2 | enzyme activity, inhibitor, ELISA | IC50 | 3.19 µM
CC(=O)c1nn(-c2ccc(C)cc2)/c(=N/N=C(\C)c2ccc(NC(=O)c3ccccc3)cc2)s1 | Cyclin-dependent kinase 8, with cyclin C (CDK8, Homo sapiens, UniProt P49336) | enzyme activity, inhibitor | IC50 | 0.267 µM
CC(=O)Nc1c(N)nc(SCC(=O)N/N=C/c2ccc([N+](=O)[O-])cc2)[nH]c1=O | CDK2 with cyclin A2 | enzyme activity, inhibitor | IC50 | 0.189 µM
COc1cc(N2CCC(N3CCN(C)CC3)CC2)ccc1Nc1ncc(Cl)c(Nc2ccccc2P(C)(C)=O)n1 | Multidrug and toxin extrusion protein 1 (SLC47A1, Homo sapiens, UniProt Q96FL8) | transporter uptake, inhibitor | Ki | 0.78 µM
CCOC(=O)/C=C/C(=O)[C@H](CC(C)C)NC(=O)[C@H](Cc1ccccc1)NC(=O)[C@H](Cc1ccccc1)N=[N+]=[N-] (mixture of isomers) | CTSB | enzyme activity, inhibitor | IC50 | 0.32 µM
C[C@H]1C[C@H]2[C@@H]3CCC4=CC(=O)C=C[C@]4(C)[C@@]3(Cl)[C@@H](O)C[C@]2(C)[C@@]1(O)C(=O)CO | ADGRG3 (Homo sapiens, UniProt Q86Y34) | β-arrestin recruitment, agonist | EC50 | 3.49 µM
CC(C)Oc1ccc(S(=O)(=O)c2ccc(Oc3cc(OCC(N)=O)c(C(=O)C(Cl)Cl)cc3[N+](=O)[O-])cc2)cc1 | [Pyruvate dehydrogenase (acetyl-transferring)] kinase isozyme 4, mitochondrial (PDK4, Homo sapiens, UniProt Q16654) | enzyme activity, inhibitor, ATP luminescence | IC50 | 17.2 µM
Cc1ccc2oc(=O)cc(NCCO)c2c1 | Alpha-1A adrenergic receptor (Adra1a, Rattus norvegicus, UniProt P43140) | calcium signal, antagonist | IC50 | 1820 µM
CC(C)C[C@H](NC(=O)[C@H](Cc1ccccc1)NC(=O)OCc1ccccc1)C(=O)C=O | CTSB | enzyme activity, inhibitor | IC50 | 4.36 µM
CCOc1nc(-c2cccc(O)c2)cc(-c2cc3cc(OC)ccc3nc2N2CCOCC2)c1C#N | PIM1 | enzyme activity, inhibitor | IC50 | 0.11 µM
NCCCNc1ncnc2c1ncn2[C@@H]1O[C@H](CN(CC#Cc2cccc(C(N)=O)c2)CC[C@H](N)C(=O)O)[C@@H](O)[C@H]1O | Nicotinamide N-methyltransferase (NNMT, Homo sapiens, UniProt P40261) | enzyme activity, inhibitor, fluorescence | IC50 | 0.15 µM
CCOC(=O)[C@H]1O[C@@H]1C(=O)N[C@@H](CC(C)C)C(=O)NCCC(C)C | CTSB | enzyme activity, inhibitor | IC50 | 0.012 µM
Nc1ccccc1NC(=O)c1ccc(CNc2ccc(NC3=C(Cl)C(=O)c4cccnc4C3=O)cc2)cc1 | M-phase inducer phosphatase 3 (Homo sapiens, UniProt P30307) | enzyme activity, inhibitor | IC50 | 0.23 µM
CC1OC(OC2C(OC3C(CO)OC(O)C(O)C3O)OC(CO)C(O)C2OC2OC(CO)C(O)C(O)C2O)C(O)C(O)C1O (stereo not drawn) | LGALS4 C-terminal domain | binding, NMR | Kd | 170 µM
CC(=O)Nc1c(N)nc(SCC(=O)NN)[nH]c1=O | CDK2 with cyclin A2 | enzyme activity, inhibitor | IC50 | 0.172 µM
CC(=O)NC1C(OC2C(O)C(CO)OC(OC3C(CO)OC(O)C(O)C3O)C2OC2OC(C)C(O)C(O)C2O)OC(CO)C(O)C1O (stereo not drawn) | LGALS4 C-terminal domain | binding, NMR | Kd | 63 µM
O=C(O)Cc1csc(NC(=O)c2cc3ccccc3[nH]2)n1 | CDK2 | enzyme activity, inhibitor, ELISA | IC50 | 1.71 µM
CCCOc1nc(-c2cccc(O)c2)cc(-c2cc3cc(OC)ccc3nc2N2CCOCC2)c1C#N | PIM1 | enzyme activity, inhibitor | IC50 | 0.095 µM
